Assays:
CEM-SS = assay: Cytotoxicity on CEM-SS cells; assay type: functional, cell-based; details: Homo sapiens
Procedure, shortened: (§1)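 Visual cytotoxicity: microscopic inspection of stationary uninfected CEM or CEM-SS cells from suspension cultures.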

CCRF-CEM [1] = assay: Inhibitory concentration against mitochondrial DNA synthesis CEM cells; assay type: functional, cell-based; details: Homo sapiens
Procedure, shortened: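 CEM cells (2 × 10^5/mL) in RPMI 1640 + 10% dialyzed FBS with compound, re-split with fresh drug on days 4 and 6. On day 8, 1 × 10^5 cells lysed with RNase A and proteinase K, slot-blotted, probed with a mitochondrial DNA-specific probe.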

CCRF-CEM [2] = assay: Cytotoxicity was measured on CEM cells infected with Herpes Simplex virus […]; assay type: functional, cell-based; details: Homo sapiens
Daudi [3] = assay: Cytotoxicity on Daudi cells at time of […] in cells not effected by the virus.; assay type: functional, cell-based; details: Homo sapiens
Daudi [4] = assay: Inhibitory concentration against epstein-barr virus (EBV) infected daudi cells was determined; assay type: functional, cell-based; details: Homo sapiens
Procedure, shortened: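 Daudi cells infected with P3HR-1 EBV at 0.1–0.2 moi for 45 min at 37 °C, washed, then incubated 48 h with serially diluted drug in RPMI-1640. Acetone-fixed cells stained with anti-VCA monoclonal antibody and FITC anti-mouse IgG, Evans Blue counterstain; 500 cells counted, VCA-positive fraction used for IC50.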

Human alphaherpesvirus 1 = assay: Inhibitory concentration against herpes simplex virus type 1 (HSV-1) was determined by enzyme-linked immunosorbent assay (ELISA); assay type: functional, organism-based
[5] = Cytotoxicity on H-1 cells at time of HCMV plaque enumeration in cells not effected by the virus.; assay type: functional, cell-based; details: Homo sapiens
HFF [6] = assay: Cytotoxicity on stationary HFF cells at time of HCMV plaque enumeration in cells not effected by the virus.; assay type: functional, cell-based; details: Homo sapiens
Procedure, shortened: (§2)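 Visual cytotoxicity scored microscopically on stationary HFF or MEF cells not affected by virus, at the time of HCMV or MCMV plaque enumeration.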

HFF [7] = assay: IC50 value was evaluated by measuring the %inhibition of Human Herpes Virus 6(HHV-6) infected […] cells using ELISA assay; assay type: functional, cell-based
HFF [8] = assay: IC50 value was evaluated by measuring the %inhibition of Varicella Zoster virus(VZV) infected HFF cells using plaque reduction assay.; assay type: functional, cell-based; details: Homo sapiens
Procedure, shortened: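 HFF cells plated 2 days earlier and infected with VZV (20–30 plaques/well) for 1 h. Six 1:5 drug dilutions in MEM + 2% FBS, no antibody overlay, duplicate wells; extra medium on day 5, 10 days total at 37 °C. Neutral red stain, plaques counted; IC50 from regression.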

HFF [9] = assay: Inhibitory concentration against herpes simplex virus type 1 (HSV-1) infected HFF cells was determined by cytopathic effect inhibition assay; assay type: functional, cell-based; details: Homo sapiens
Procedure, shortened: (§3)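 HFF cells (low passage) seeded 24 h before in MEM + 10% FBS; drug in MEM + 2% FBS, serial 1:5 dilutions in triplicate, 1 h pre-incubation, then HSV-1 or HSV-2 at 1000 pfu/well. Incubated 3 days at 37 °C, crystal violet/ethanol/formaldehyde stain, absorbance at 630 nm; IC50 by linear regression of % inhibition vs log concentration.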

HFF [10] = assay: Inhibitory concentration against human cytomegalovirus replication in HFF cells was determined by cytopathic effect inhibition assay; assay type: functional, cell-based
Procedure, shortened: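 HFF cells seeded 24 h before; serial 1:5 drug dilutions in MEM + 2% FBS in triplicate, 1 h, then 2500 pfu/well CMV. Incubated 14 days at 37 °C with 50 μL MEM added on day 7; crystal violet stain, read at 630 nm. IC50 from regression.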

HFF [11] = assay: Inhibitory concentration against human cytomegalovirus replication in HFF cells was determined by plaque reduction assay; assay type: functional, cell-based
Procedure, shortened: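 HFF cells infected with HCMV Towne (~100 pfu/cm2). After adsorption, drug added to duplicate wells at four to eight concentrations; 8–10 days at 37 °C, crystal violet stain, microscopic plaques counted. % plaque reduction vs no-drug control; IC50 by linear regression vs log concentration.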

HFF [12] = assay: Compound was tested against HFF cells infected with herpes simplex virus type 2 (HSV-2) by cytopathic effect inhibition assay; assay type: functional, cell-based; details: Homo sapiens; procedure, shortened: as §3
HepG2 = assay: Inhibitory concentration against hepatitis B virus infected 2.2.15 cells; assay type: functional, cell-based; details: Homo sapiens
Procedure, shortened: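 HBV-producing 2.2.15 cells in MEM + 10% FBS; compounds added on days 6 and 9, 6 days of exposure. Virions in the medium precipitated with PEG/NaCl, DNA extracted, run on 0.8% agarose, Southern blotted with 32P HBV probe, quantified by densitometry.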

KB = assay: Cytotoxicity was evaluated by measuring the inhibition of KB cell growth.; assay type: functional, cell-based; details: Homo sapiens
Procedure, shortened: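 KB cells at 3000–5000/well, overnight at 37 °C, compound added in triplicate at eight concentrations. Growth over 48 h (two population doublings), then ethanol fixation, 0.1% crystal violet stain, eluted dye read at 570 nm; quadruplicate assays. IC50 by linear regression of % inhibition vs log concentration.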

Vero [13] = assay: Compound was tested against vero cells infected with herpes simplex virus type 2 (HSV-2); assay type: functional, cell-based; details: Chlorocebus sabaeus
Procedure, shortened: (§4)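 Confluent Vero monolayers (RPMI + 5% FBS + 0.1% methylcellulose) infected 1 h with HSV-1 KOS or HSV-2 333 at 20 or 100 pfu/well. Drug overlay in RPMI + 2% dialyzed FBS + 0.1% methylcellulose, 48–72 h at 37 °C, 5% CO2. Crystal violet stain, plaques counted; IC50 by linear regression of % inhibition vs log concentration.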

Vero [14] = assay: Inhibitory concentration against herpes simplex virus type 1 (HSV-1) infected vero cells was determined; assay type: functional, cell-based; details: Chlorocebus sabaeus; procedure, shortened: as §4
[15] = Inhibitory concentration against epstein-barr virus (EBV) infected H-1 cells was determined; assay type: functional, cell-based; details: Homo sapiens
Procedure, shortened: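 H-1 cells (high-yield EBV producer from P3HR-1) kept in log growth, seeded at 2 × 10^5/well with drug in RPMI 1640 + 10% dialyzed FBS for 5 days at 37 °C. Lysates treated with RNase A and proteinase K, slot-blotted, probed with 32P EBV EcoRI C fragment; normalized to Alu DNA vs untreated cells by densitometry.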

HFF [16] = assay: Inhibitory concentration against human cytomegalovirus replication in HFF cells was determined by yield reduction assay; assay type: functional
Procedure, shortened: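 HFF cells (12 500/well) infected with HCMV at moi 0.5–1 and exposed to compound in duplicate at 100 to 0.14 μM for 4 days at 37 °C. After freeze–thaw, supernatants serially diluted onto fresh HFF monolayers and plaques titered; IC90 reported.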

MEF [17] = assay: Inhibitory concentration against murine cytomegalovirus replication in MEF cells was determined by plaque reduction assay; assay type: functional, cell-based; details: Mus musculus
Procedure, shortened: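 MEF cells plated 2 days earlier and infected with MCMV (20–30 plaques/well) for 1 h. Six 1:5 drug dilutions in MEM + 2% FBS, duplicate wells, 7 days at 37 °C, 1.5% neutral red stain, plaques counted; IC50 by linear regression vs log concentration.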

CCRF-CEM [18] = assay: Cytotoxicity on CEM cells; assay type: functional, cell-based; details: Homo sapiens; procedure, shortened: as §1
MEF [19] = assay: Cytotoxicity on stationary MEF cells at time of MCMV plaque enumeration in cells not effected by the virus.; assay type: functional, cell-based; details: Mus musculus; procedure, shortened: as §2

Row | SMILES | IC50 (CEM-SS) | IC50 (CCRF-CEM [1]) | IC50 (CCRF-CEM [2]) | IC50 (Daudi [3]) | IC50 (Daudi [4]) | IC50 (Human alphaherpesvirus 1) | IC50 [5] | IC50 (HFF [6]) | IC50 (HFF [7]) | IC50 (HFF [8]) | IC50 (HFF [9]) | IC50 (HFF [10]) | IC50 (HFF [11]) | IC50 (HFF [12]) | IC50 (HepG2) | IC50 (KB) | IC50 (Vero [13]) | IC50 (Vero [14]) | IC50 [15] | IC90 (HFF [16]) | also measured
1 | Nc1nc(O)c2ncn(/C=C3\CC3CO)c2n1 (stereo not drawn) | > 100 µM | > 100 µM | > 100 µM | > 206 µM | > 206 µM | 100 µM | > 50 µM | > 100 µM | > 100 µM | 263 µM | > 413 µM | > 413 µM | > 100 µM | > 413 µM | > 10 µM | > 100 µM | > 100 µM | > 100 µM | > 50000 nM |  | 
2 | Nc1nc(Cl)c2ncn(/C=C3\CC3CO)c2n1 (stereo not drawn) | > 100 µM |  | 60 µM | > 199 µM | 143 µM | > 100 µM | < 50 µM |  |  |  | > 79.5 µM | > 79.5 µM | > 100 µM | > 79.5 µM | > 10 µM | > 100 µM | > 100 µM | 95 µM | > 10000 nM | 11000 nM | 
3 | Nc1nc2c(ncn2COC(CO)CO)c(=O)[nH]1 [GANCICLOVIR] |  |  |  |  |  |  |  |  |  |  |  | 2.6 µM | 7.4 µM |  |  |  |  |  |  | 1600 nM | IC50 (MEF [17]): 3400 nM
4 | Nc1ccn([C@H]2CC[C@@H](CO)O2)c(=O)n1 [ZALCITABINE] |  | 0.07 µM |  |  |  |  |  |  |  |  |  |  |  |  | 1.4 µM |  |  |  |  |  | IC50 (CCRF-CEM [18]): 10 µM
5 | Nc1nc(O)c2ncn(/C=C3/CC3CO)c2n1 (stereo not drawn) [SYNGUANOL] | > 100 µM | > 100 µM | > 100 µM | > 214 µM | 5.6 µM | 100 µM | > 50 µM | > 100 µM | 42.5 µM | 61.3 µM | 61.7 µM | 0.04 µM | 2.1 µM | > 413 µM | 10 µM | > 100 µM | > 100 µM | 85 µM | 300 nM | 1800 nM | IC50 (MEF [17]): 300 nM; IC50 (MEF [19]): > 429 µM
6 | Nc1ncnc2c1ncn2/C=C1\CC1CO (stereo not drawn) | > 100 µM | > 50 µM | > 100 µM | > 230 µM | 71.4 µM | > 100 µM | > 50 µM | > 100 µM | > 100 µM | 90.2 µM | 36 µM | 395 µM | > 100 µM | 395 µM | > 10 µM | > 100 µM | > 100 µM | > 100 µM | 3000 nM | > 100000 nM | 
7 | Nc1ncnc2c1ncn2/C=C1/CC1CO (stereo not drawn) | > 100 µM | > 50 µM | > 100 µM | 368 µM | 3.2 µM | 33 µM | > 50 µM | > 100 µM | 14 µM | 2.5 µM | < 0.14 µM | 1 µM | 2.1 µM | 10.6 µM | 2 µM | 78 µM | 59 µM | 28 µM | 200 nM | 1100 nM | IC50 (MEF [17]): 2100 nM; IC50 (MEF [19]): > 92 µM
8 | Nc1nc(Cl)c2c(ncn2/C=C2/CC2CO)n1 (stereo not drawn) | > 100 µM | > 50 µM | 80 µM | > 199 µM | 1.2 µM | 31 µM | > 50 µM | > 100 µM | 50 µM | > 518 µM | > 79.5 µM | 5.6 µM | 5 µM | > 79.5 µM | > 10 µM | > 100 µM | 55 µM | 52 µM | 700 nM | 800 nM | IC50 (MEF [17]): 300 nM; IC50 (MEF [19]): 270 µM

— ChEMBL document CHEMBL1131504, “(Z)- and (E)-2-((hydroxymethyl)cyclopropylidene)methyladenine and -guanine. New nucleoside analogues with a broad-spectrum antiviral activity” (J Med Chem, 1998)
